Measurements: ChEMBL document CHEMBL4024793, “Development of Stem-Cell-Mobilizing Agents Targeting CXCR4 Receptor for Peripheral Blood Stem Cell Transplantation and Beyond” (J Med Chem, 2018)
The source made the active and inactive calls. The rule behind the calls is not given here.

Tests used:
[1] = system: Mus musculus; experiment: In vivo antagonist activity at CXCR4 in C57BL/6 mouse assessed as induction of neutrophils molization at 35 mg/kg, sc measured after 2 hrs relative to untreated control; format: functional
[2] = system: Rattus norvegicus; experiment: Hepatotoxicity in Sprague-Dawley rat assessed as effect on liver color at 50 mg/kg/day, sc administered for 14 days relative to control; format: toxicity, organism-based; details: in vivo, 336 h
Summary of the method: (§1)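 Non-GLP 14-day repeated-dose study in SD rats given 50 mg/kg/day SC. Major organs (liver, kidney, lung, heart) compared with vehicle for size, weight and colour. Blood analysed for hematological and biochemical parameters.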

[3] = system: Mus musculus; experiment: In vivo induction of WBC mobilization in C57BL/6 mouse at 35 mg/kg, sc measured after 2 hrs; format: functional, organism-based
Summary of the method: (§2)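 C57BL/6 mice given a single SC injection at 6 or 35 mg/kg. Blood collected 2 h after dosing and analysed for total white blood cells, neutrophils, lymphocytes and monocytes.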

[4] = system: Mus musculus; experiment: Therapeutic ratio of MTD for sc dosed C57BL/6 mouse to MED for hematopoietic stem cell mobilization in sc dosed C57BL/6 mouse
Summary of the method: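 MTD: C57BL/6 or ICR male mice dosed SC from low to high, n = 3 per group; MTD is the highest dose with zero mortality (0/3). MED: lowest SC dose raising blood CXCR4⁺ cells at 2 h, by flow cytometry, in the escalating-dose study. Ratio calculated as MTD/MED.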

[5] = system: Rattus norvegicus; experiment: Hepatotoxicity in Sprague-Dawley rat assessed as effect on liver size at 50 mg/kg/day, sc administered for 14 days relative to control; format: toxicity, organism-based; details: in vivo, 336 h; summary of the method: as §1
[6] = molecular target: Cytochrome P450 2C19 (Homo sapiens, UniProt P33261); experiment: Inhibition of human liver microsomal CYP2C19; format: ADME
Chain of Cytochrome P450 2C19 (P33261 whole entry): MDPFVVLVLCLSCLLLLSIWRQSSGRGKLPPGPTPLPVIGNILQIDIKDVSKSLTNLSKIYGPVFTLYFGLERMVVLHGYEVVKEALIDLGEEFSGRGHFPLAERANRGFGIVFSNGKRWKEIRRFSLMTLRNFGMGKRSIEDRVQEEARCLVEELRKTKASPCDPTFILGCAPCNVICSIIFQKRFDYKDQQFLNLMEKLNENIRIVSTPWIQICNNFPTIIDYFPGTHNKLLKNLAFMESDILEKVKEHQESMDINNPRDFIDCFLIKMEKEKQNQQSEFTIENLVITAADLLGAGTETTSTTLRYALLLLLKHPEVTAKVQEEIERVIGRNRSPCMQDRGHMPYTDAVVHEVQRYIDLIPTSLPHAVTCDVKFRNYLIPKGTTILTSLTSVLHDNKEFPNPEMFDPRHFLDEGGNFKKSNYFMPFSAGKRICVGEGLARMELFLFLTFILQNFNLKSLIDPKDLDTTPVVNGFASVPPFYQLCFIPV

[7] = molecular target: T1, C-X-C chemokine receptor type 4 (Homo sapiens, UniProt P61073); experiment: Antagonist activity at human CXCR4 expressed in CHOK1 cells assessed as inhibition of SDF1a-induced cAMP accumulation at 10 uM preincubated for 30 mins followed agonist addition measured after 30 to 60 mins; format: functional, cell-based
T1 sequence (P61073 whole entry): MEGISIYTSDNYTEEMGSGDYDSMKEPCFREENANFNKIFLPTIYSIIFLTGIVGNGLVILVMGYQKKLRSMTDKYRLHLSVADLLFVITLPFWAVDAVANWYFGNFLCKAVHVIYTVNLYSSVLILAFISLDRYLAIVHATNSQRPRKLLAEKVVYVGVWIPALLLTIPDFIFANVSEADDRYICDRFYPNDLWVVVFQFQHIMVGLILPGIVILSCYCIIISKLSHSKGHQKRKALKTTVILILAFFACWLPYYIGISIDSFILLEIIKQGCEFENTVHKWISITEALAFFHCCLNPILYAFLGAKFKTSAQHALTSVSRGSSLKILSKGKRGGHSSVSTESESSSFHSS
Summary of the method: (§3)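 GPCR cAMP assay with a single test concentration of 10 μM; result expressed as percentage inhibition for each chemokine receptor.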

[8] = system: Mus musculus; experiment: Induction of hematopoietic stem cell mobilization in C57BL/6 mouse assessed as increase in CFU-GM colonies from PBMC at 35 mg/kg, sc administered on day 5 post 100 ug/kg/day G-CSF addition for 4 days measured after 2 hrs post compound dose by colony forming assay relative to AMD3100; format: functional
Summary of the method: (§4)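 Male C57BL/6 mice given G-CSF 100 µg/kg SC daily for 4 days. On day 5, G-CSF was co-injected SC with compound. Heparinized blood taken 2 h later; PBMCs isolated and cultured in methylcellulose medium for 10–14 days. CFU-GM colonies (aggregates of ≥50 cells) counted under an inverted microscope. Mean ± SEM, 8–12 mice per group, t test.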

[9] = molecular target: Cytochrome P450 1A2 (Homo sapiens, UniProt P05177); experiment: Inhibition of human liver microsomal CYP1A2; format: ADME
Chain of Cytochrome P450 1A2 (P05177 whole entry): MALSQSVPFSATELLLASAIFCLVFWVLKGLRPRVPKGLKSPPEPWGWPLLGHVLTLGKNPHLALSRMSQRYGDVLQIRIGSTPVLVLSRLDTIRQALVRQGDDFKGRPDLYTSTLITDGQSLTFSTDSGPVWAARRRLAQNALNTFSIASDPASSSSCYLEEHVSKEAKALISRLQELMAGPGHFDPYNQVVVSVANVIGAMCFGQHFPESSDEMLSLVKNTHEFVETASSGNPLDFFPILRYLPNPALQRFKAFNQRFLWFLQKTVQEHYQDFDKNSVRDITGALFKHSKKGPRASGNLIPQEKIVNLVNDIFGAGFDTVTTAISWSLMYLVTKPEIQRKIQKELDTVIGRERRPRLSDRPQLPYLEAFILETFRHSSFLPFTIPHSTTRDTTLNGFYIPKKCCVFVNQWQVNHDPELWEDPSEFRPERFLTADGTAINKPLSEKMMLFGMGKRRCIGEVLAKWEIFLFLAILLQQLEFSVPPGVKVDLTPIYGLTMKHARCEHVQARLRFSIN

[10] = Cmax in C57BL/6 mouse at 6 mg/kg, sc measured up to 4 hrs post dose by LC-MS/MS analysis; format: ADME, organism-based; design: dose 6 mg/kg, route subcutaneous; details: in vivo
Summary of the method: (§5)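 Male C57BL/6 mice (23.4–25.4 g), quarantined one week, non-fasted, n = 3; single SC dose of 6 mg/kg in 100% saline. Blood taken by cardiac puncture at 0, 0.03, 0.08, 0.25, 1, 1.5, 2 and 4 h and stored at -80 °C. Plasma analysed by LC–MS/MS; parameters from non-compartmental analysis; mean ± SD.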

[11] = system: Mus musculus; experiment: In vivo antagonist activity at CXCR4 in C57BL/6 mouse assessed as induction of neutrophils molization at 35 mg/kg, sc measured after 2 hrs relative to AMD3100; format: functional; design: scale not given: the % may be the effect or the level left; summary of the method: as §2
[12] = system: Rattus norvegicus; experiment: Hepatotoxicity in Sprague-Dawley rat assessed as effect on liver weight at 50 mg/kg/day, sc administered for 14 days relative to control; format: toxicity, organism-based; details: in vivo, 336 h; summary of the method: as §1
[13] = system: Rattus norvegicus; experiment: Renal toxicity in Sprague-Dawley rat assessed as effect on kidney color at 50 mg/kg/day, sc administered for 14 days relative to control; format: organism-based; details: in vivo, 336 h; summary of the method: as §1
[14] = system: Rattus norvegicus; experiment: Renal toxicity in Sprague-Dawley rat assessed as effect on kidney weight at 50 mg/kg/day, sc administered for 14 days relative to control; format: organism-based; details: in vivo, 336 h; summary of the method: as §1
[15] = system: Rattus norvegicus; experiment: Cardiotoxicity in Sprague-Dawley rat assessed as effect on heart weight at 50 mg/kg/day, sc administered for 14 days relative to control; format: toxicity, organism-based; details: in vivo, 336 h; summary of the method: as §1
[16] = molecular target: C-X-C chemokine receptor type 2 (Homo sapiens) (UniProt P25025); experiment: Antagonist activity at human CXCR2 expressed in CHOK1 cells assessed as inhibition of interleukin-8-induced cAMP accumulation at 10 uM preincubated for 30 mins followed agonist addition measured after 30 to 60 mins; format: functional, cell-based; summary of the method: as §3
Chain of C-X-C chemokine receptor type 2 (Homo sapiens) (P25025 whole entry): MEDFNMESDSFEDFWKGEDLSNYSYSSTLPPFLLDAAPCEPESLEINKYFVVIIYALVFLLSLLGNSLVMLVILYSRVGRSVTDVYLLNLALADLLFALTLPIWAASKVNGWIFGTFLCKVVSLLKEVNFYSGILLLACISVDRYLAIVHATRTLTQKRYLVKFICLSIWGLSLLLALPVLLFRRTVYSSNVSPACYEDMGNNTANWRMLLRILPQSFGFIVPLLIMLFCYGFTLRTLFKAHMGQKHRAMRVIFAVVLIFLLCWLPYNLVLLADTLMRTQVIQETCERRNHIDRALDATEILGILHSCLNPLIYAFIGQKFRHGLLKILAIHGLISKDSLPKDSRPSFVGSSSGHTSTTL

[17] = system: Rattus norvegicus; experiment: Renal toxicity in Sprague-Dawley rat assessed as effect on kidney size at 50 mg/kg/day, sc administered for 14 days relative to control; format: organism-based; details: in vivo, 336 h; summary of the method: as §1
[18] = system: Mus musculus; experiment: Induction hematopoietic stem cell mobilization in C57BL/6 mouse assessed as increase in CXCR4+ cells in blood at 50 mg/kg, sc measured after 2 hrs by APC-conjugated anti-CXCR4-staining based flow cytometry relative to vehicle control; format: functional, organism-based
Summary of the method: (§6)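 Male C57BL/6 mice, 8–10 weeks old, given a single SC injection at escalating doses of 1, 6, 20, 35 and 50 mg/kg. Blood collected 2 h later and stained with antibodies including APC-anti-CXCR4. CXCR4⁺ cells counted by flow cytometry, at least 60,000 events per sample. n = 3 per group; mean ± SEM; t test against vehicle.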

[19] = AUC (0 to 4 hrs) in C57BL/6 mouse at 6 mg/kg, sc measured up to 4 hrs post dose by LC-MS/MS analysis; format: ADME, organism-based; design: dose 6 mg/kg, time < 4 hr, route subcutaneous; details: in vivo; summary of the method: as §5
[20] = system: Rattus norvegicus; experiment: Cardiotoxicity in Sprague-Dawley rat assessed as effect on heart color at 50 mg/kg/day, sc administered for 14 days relative to control; format: toxicity, organism-based; details: in vivo, 336 h; summary of the method: as §1
[21] = system: Mus musculus; experiment: Induction hematopoietic stem cell mobilization in sc dosed C57BL/6 mouse assessed as increase in CXCR4+ cells in blood measured after 2 hrs by APC-conjugated anti-CXCR4 -staining based flow cytometry relative to vehicle control; format: functional; details: C57BL/6, sc, read-out: MED; summary of the method: as §6
[22] = system: Rattus norvegicus; experiment: Renal toxicity in Sprague-Dawley rat assessed as effect on kidney histology parameters up to 100 mg/kg/day, sc after 24 hrs by H and E staining based microscopy; format: organism-based; details: in vivo
Summary of the method: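 Acute kidney histology study in SD rats at doses up to 100 mg/kg. Renal tissue compared with controls by photomicrographs.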

[23] = Half life in C57BL/6 mouse at 6 mg/kg, sc measured up to 4 hrs post dose by LC-MS/MS analysis; format: ADME, organism-based; details: in vivo; summary of the method: as §5
[24] = molecular target: Cytochrome P450 2D6 (Homo sapiens, UniProt P10635); experiment: Inhibition of human liver microsomal CYP2D6; format: ADME
Chain of Cytochrome P450 2D6 (P10635 whole entry): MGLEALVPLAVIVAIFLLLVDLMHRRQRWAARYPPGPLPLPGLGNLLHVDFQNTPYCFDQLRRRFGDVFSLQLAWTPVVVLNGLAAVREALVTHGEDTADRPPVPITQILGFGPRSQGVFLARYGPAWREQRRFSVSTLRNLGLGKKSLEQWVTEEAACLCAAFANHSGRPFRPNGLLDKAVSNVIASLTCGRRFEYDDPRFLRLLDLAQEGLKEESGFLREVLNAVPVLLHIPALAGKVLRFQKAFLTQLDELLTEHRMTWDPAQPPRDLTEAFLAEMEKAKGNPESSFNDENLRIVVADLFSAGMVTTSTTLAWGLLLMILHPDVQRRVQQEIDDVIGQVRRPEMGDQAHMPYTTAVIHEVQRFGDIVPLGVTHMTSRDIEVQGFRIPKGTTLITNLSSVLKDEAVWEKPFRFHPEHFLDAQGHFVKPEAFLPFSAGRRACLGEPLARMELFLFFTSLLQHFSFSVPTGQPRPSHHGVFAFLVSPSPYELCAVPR

[25] = system: Mus musculus; experiment: Induction of hematopoietic stem cell mobilization in C57BL/6 mouse assessed as increase in CFU-GM colonies from PBMC at 6 mg/kg, sc administered on day 5 post 100 ug/kg/day G-CSF addition for 4 days measured after 2 hrs post compound dose by colony forming assay relative to G-CSF alone; format: functional; summary of the method: as §4
[26] = molecular target: T1, C-X-C chemokine receptor type 4; experiment: Displacement of [125I]CXCL12 from human CXCR4 expressed in HEK293 cell membranes after 1.5 hrs by Topcount method

Q: With Cc1cc(NC2CCN(C(=O)CCNCC(=O)O)CC2)nc(NCc2cn(CCCNCCCNC3CCCCC3)nn2)n1 as the compound, how does the “fold change (FC)” value [1] read?
A: Its value is 2 - 4.

Q: And the Activity [2]?
A: Its Activity is “Non-Toxic”.

Q: What about the Activity [3] of the same compound?
A: The Activity was “Active”.

Q: What about the TI [4] of the same compound?
A: The TI was 12.5.

Q: What about the Activity [5] of the same compound?
A: The Activity was “Non-Toxic”.

Q: And the IC50 [6]?
A: The IC50 was greater than 100 µM.

Q: And the Efficacy [7]?
A: The Efficacy was 73.4%.

Q: What about the “fold change (FC)” value [8] of the same compound?
A: Its value is 1.6.

Q: And the IC50 [9]?
A: Its IC50 is greater than 100 µM.

Q: What about the Cmax [10] of the same compound?
A: The Cmax was 16400 ng/mL.

Q: And the Activity [11]?
A: Its Activity is 30 - 50%.

Q: And the Activity [12]?
A: Its Activity is “Non-Toxic”.

Q: And the Activity [13]?
A: Its Activity is “Non-Toxic”.

Q: What about the Activity [14] of the same compound?
A: Its Activity is “Non-Toxic”.

Q: What about the Activity [15] of the same compound?
A: The Activity was “Non-Toxic”.

Q: And the Efficacy [16]?
A: Its Efficacy is 0.5%.

Q: What about the Activity [17] of the same compound?
A: Its Activity is “Non-Toxic”.

Q: What about the Activity [18] of the same compound?
A: Its Activity is “inactive”.

Q: And the AUC(0-t) at 4 h [19]?
A: Its AUC(0-t) at 4 h is 13500 ng·h/mL.

Q: And the Activity [20]?
A: Its Activity is “Non-Toxic”.

Q: And the minimal effective dose [21]?
A: The minimal effective dose was 6 mg/kg.

Q: And the Activity [22]?
A: Its Activity is “Non-Toxic”.

Q: And the half-life [23]?
A: Its half-life is 30 min.

Q: And the IC50 [24]?
A: Its IC50 is greater than 100 µM.

Q: What about the “fold change (FC)” value [25] of the same compound?
A: Its value is 5.3.

Q: What about the IC50 [26] of the same compound?
A: Its IC50 is 0.0342 µM.
